Active and inactive are the calls of the source. The rule behind the calls is not given here.
Key:
[1] = system: L1210; assay: In vitro cytotoxicity against L1210 cells was determined after 48 hours of incubation; format: functional, Mus musculus; conditions: read-out: ID50 (the source's name)
Method in brief: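 Exponentially growing L1210 cells were cultured in RPMI 1640 with 2 mM glutamine, penicillin/streptomycin and 10% fetal calf serum, under 5% CO2 at 37 °C. Drugs dissolved in distilled water were added to cells at 0.8 × 10^5 cells/mL for 48 h, then cells were counted. ID50 was estimated by regression of dose-response data, as the mean of two values from two independent experiments.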

[2] = system: Mus musculus; assay: In vivo antitumor activity was determined against P388 leukemia cells expressed as treated/control at the dosage of 10 mg/kg; format: functional
Method in brief: (§1)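 Following NCI protocols, 10^6 viable P388 leukemia cells were inoculated ip on day 0 into male or female CDF1 hybrid mice, 10 per test group. Compounds in distilled water were given ip (0.1 mL/10 g body weight) at various doses on days 1–5. T/C = median survival day of treated / median survival day of negative controls × 100.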

[3] = system: Mus musculus; assay: In vivo antitumor activity was determined against P388 leukemia cells expressed as treated/control at the dosage of 20 mg/kg; format: functional; method in brief: as §1
[4] = system: Mus musculus; assay: In vivo antitumor activity was determined against P388 leukemia cells expressed as treated/control at the dosage of 40 mg/kg; format: functional; method in brief: as §1
[5] = system: Calf thymus DNA; assay: Binding affinity for DNA by ethidium bromide displacement assay; format: nucleic-acid assay; conditions: Bos taurus
Method in brief: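 Competitive ethidium bromide displacement with calf thymus DNA at 10 µg/mL in 20 mM Na phosphate buffer, 0.1 M NaCl, 1 mM EDTA, pH 7.4. The apparent DNA affinity constant is given in 10^6 M^-1 ± standard deviation, from 6 values across two independent experiments.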

[6] = system: Mus musculus; assay: In vivo antitumor activity was determined against P388 leukemia cells expressed as treated/control at the dose of 50 mg/kg;T = toxic at this dose; format: organism-based; parameters: dose 50 mg/kg; method in brief: as §1
[7] = system: Mus musculus; assay: In vivo antitumor activity was determined against P388 leukemia cells expressed as treated/control at the dose of (5-20)mg/kg; IA = Inactive; format: functional, organism-based; method in brief: as §1
[8] = system: Mus musculus; assay: In vivo antitumor activity was determined against P388 leukemia cells expressed as treated/control at the dose of 80 mg/kg;T = toxic at this dose; format: organism-based; parameters: dose 80 mg/kg; method in brief: as §1
[9] = system: Mus musculus; assay: In vivo antitumor activity was determined against P388 leukemia cells expressed as treated/control at the dose of (2.5-40)mg/kg; IA = Inactive; format: functional, organism-based; method in brief: as §1
[10] = system: Mus musculus; assay: In vivo antitumor activity was determined against P388 leukemia cells expressed as treated/control at the dose of (2.5-40)mg/kg(nontoxic at highest dose tested.); IA = Inactive; format: functional, organism-based; method in brief: as §1
[11] = system: Mus musculus; assay: In vivo antitumor activity was determined against P388 leukemia cells expressed as treated/control at the dose of 10 mg/kg; format: functional; method in brief: as §1
[12] = system: Mus musculus; assay: In vivo antitumor activity was determined against P388 leukemia cells expressed as treated/control at the dose of 20 mg/kg; format: functional; method in brief: as §1
[13] = system: Mus musculus; assay: In vivo antitumor activity was determined against P388 leukemia cells expressed as treated/control at the dose of 40 mg/kg; format: functional; method in brief: as §1
[14] = system: Mus musculus; assay: In vivo antitumor activity was determined against P388 leukemia cells expressed as treated/control at the dose of 50 mg/kg; format: functional; method in brief: as §1
[15] = system: Mus musculus; assay: In vivo antitumor activity was evaluated on L1210 leukemia model and percent of treated/control of tumor cells was determined at 1.25 mg/kg dosage concentration; format: functional
Method in brief: as §1, with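 “10^5” for “10^6”, “L1210” for “P388”, “dosed” for “given”, “daily” for “at various doses”, “treated mice” for “treated”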

[16] = system: Mus musculus; assay: In vivo antitumor activity was evaluated on L1210 leukemia model and percent of treated/control of tumor cells was determined at 10 mg/kg dosage concentration; format: functional
Method in brief: as §1, with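 “10^5” for “10^6”, “L1210” for “P388”, “dosed” for “given”, “daily” for “at various doses”, “treated mice” for “treated”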

[17] = system: Mus musculus; assay: In vivo antitumor activity was evaluated on L1210 leukemia model and percent of treated/control of tumor cells was determined at 2.5 mg/kg dosage concentration.; format: functional
Method in brief: as §1, with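 “10^5” for “10^6”, “L1210” for “P388”, “dosed” for “given”, “daily” for “at various doses”, “treated mice” for “treated”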

[18] = system: Mus musculus; assay: In vivo antitumor activity was evaluated on L1210 leukemia model and percent of treated/control of tumor cells was determined at 20 mg/kg dosage concentration; format: functional
Method in brief: (§2)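 L1210 leukemia, 10^5 viable cells inoculated ip on day 0 into CDF1 hybrid male or female mice, 10 mice per group. Compounds were given ip in distilled water (0.1 mL/10 g body weight) on days 1-5. Vehicle controls were treated the same way. NCI protocols were followed. T/C = median survival day of treated mice / median survival day of vehicle controls × 100.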

[19] = system: Mus musculus; assay: In vivo antitumor activity was evaluated on L1210 leukemia model and percent of treated/control of tumor cells was determined at 40 mg/kg dosage concentration; format: functional
Method in brief: as §1, with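 “10^5” for “10^6”, “L1210” for “P388”, “dosed” for “given”, “daily” for “at various doses”, “treated mice” for “treated”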

[20] = system: Mus musculus; assay: In vivo antitumor activity was evaluated on L1210 leukemia model and percent of treated/control of tumor cells was determined at 50 mg/kg dosage concentration; format: functional
Method in brief: as §1, with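 “10^5” for “10^6”, “L1210” for “P388”, “dosed” for “given”, “daily” for “at various doses”, “treated mice” for “treated”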

[21] = system: Mus musculus; assay: In vivo antitumor activity was evaluated on L1210 leukemia model and percent of treated/control of tumor cells was determined at 5 mg/kg dosage concentration; format: functional
Method in brief: as §1, with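 “10^5” for “10^6”, “L1210” for “P388”, “dosed” for “given”, “daily” for “at various doses”, “treated mice” for “treated”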

[22] = system: Mus musculus; assay: In vivo antitumor activity was determined against P388 leukemia cells expressed as number of animals survived; format: functional
Method in brief: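 P388 leukemia, 10^6 viable cells inoculated ip on day 0 into CDF1 hybrid male or female mice, 10 mice per group. Compounds were given ip in distilled water (0.1 mL/10 g body weight) at various doses on days 1-5. Vehicle controls were treated the same way. NCI protocols were followed.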

[23] = system: Mus musculus; assay: In vivo antitumor activity was evaluated on L1210 leukemia model and number of survivors (animals) was determined at 1.25 mg/kg dosage concentration; number of survivors given as 0/10; format: functional; method in brief: as §2
[24] = system: Mus musculus; assay: In vivo antitumor activity was evaluated on L1210 leukemia model and number of survivors (animals) was determined at 10 mg/kg dosage concentration; number of survivors given as 3/10; format: functional; method in brief: as §2
[25] = system: Mus musculus; assay: In vivo antitumor activity was evaluated on L1210 leukemia model and number of survivors (animals) was determined at 2.5 mg/kg dosage concentration; number of survivors given as 0/10; format: functional; method in brief: as §2
[26] = system: Mus musculus; assay: In vivo antitumor activity was evaluated on L1210 leukemia model and number of survivors (animals) was determined at 20 mg/kg dosage concentration; number of survivors given as 0/10; format: functional; method in brief: as §2
[27] = system: Mus musculus; assay: In vivo antitumor activity was evaluated on L1210 leukemia model and number of survivors (animals) was determined at 40 mg/kg dosage concentration; number of survivors given as 0/10; format: functional; method in brief: as §2
[28] = system: Mus musculus; assay: In vivo antitumor activity was evaluated on L1210 leukemia model and number of survivors (animals) was determined at 50 mg/kg dosage concentration; number of survivors given as 0/10; format: functional; method in brief: as §2
[29] = system: Mus musculus; assay: In vivo antitumor activity was evaluated on L1210 leukemia model and number of survivors (animals) was determined at 5 mg/kg dosage concentration; number of survivors given as 0/10; format: functional; method in brief: as §2
[30] = system: Mus musculus; assay: In vivo antitumor activity was evaluated on L1210 leukemia model and weight change in tumors was determined at 50 mg/kg dosage concentration; format: functional
[31] = system: Mus musculus; assay: In vivo antitumor activity was evaluated on L1210 leukemia model and weight change in tumors was determined at 5 mg/kg dosage concentration; format: functional
[32] = system: Mus musculus; assay: In vivo antitumor activity was evaluated on L1210 leukemia model and weight change in tumors was determined at 40 mg/kg dosage concentration; format: functional
[33] = system: Mus musculus; assay: In vivo antitumor activity was evaluated on L1210 leukemia model and median survival day was determined at 1.25 mg/kg dosage concentration; format: functional; method in brief: as §2
[34] = system: Mus musculus; assay: In vivo antitumor activity was evaluated on L1210 leukemia model and median survival day was determined at 10 mg/kg dosage concentration; format: functional; method in brief: as §2
[35] = system: Mus musculus; assay: In vivo antitumor activity was evaluated on L1210 leukemia model and median survival day was determined at 2.5 mg/kg dosage concentration.; format: functional; method in brief: as §2
[36] = system: Mus musculus; assay: In vivo antitumor activity was evaluated on L1210 leukemia model and median survival day was determined at 20 mg/kg dosage concentration; format: functional; method in brief: as §2
[37] = system: Mus musculus; assay: In vivo antitumor activity was evaluated on L1210 leukemia model and median survival day was determined at 40 mg/kg dosage concentration; format: functional; method in brief: as §2
[38] = system: Mus musculus; assay: In vivo antitumor activity was evaluated on L1210 leukemia model and median survival day was determined at 50 mg/kg dosage concentration; format: functional; method in brief: as §2
[39] = system: Mus musculus; assay: In vivo antitumor activity was evaluated on L1210 leukemia model and weight change in tumors was determined at 1.25 mg/kg dosage concentration; format: functional
[40] = system: Mus musculus; assay: In vivo antitumor activity was evaluated on L1210 leukemia model and weight change in tumors was determined at 10 mg/kg dosage concentration; format: functional
[41] = system: Mus musculus; assay: In vivo antitumor activity was evaluated on L1210 leukemia model and weight change in tumors was determined at 2.5 mg/kg dosage concentration.; format: functional
[42] = system: Mus musculus; assay: In vivo antitumor activity was evaluated on L1210 leukemia model and weight change in tumors was determined at 20 mg/kg dosage concentration; format: functional
[43] = system: Mus musculus; assay: In vivo antitumor activity was evaluated on L1210 leukemia model and median survival day was determined at 5 mg/kg dosage concentration; format: functional; method in brief: as §2

CCN(CC)CCCNc1ncc(C)c2[nH]c3ccncc3c12
IC50 [1]: 0.34 µM | T/C [2]: 135 | T/C [3]: 148 | T/C [4]: 155

CCN(CC)CCCCNc1[nH]cc(C)c2nc3ccncc3c1-2
K aff [5]: 30000 M⁻¹ | IC50 ([1]; Mus musculus, L1210, 48 h): 12 µM | T/C [6]: Toxic | T/C [7]: inactive

CCNCCCNc1[nH]cc(C)c2nc3ccncc3c1-2
K aff [5]: 25000 M⁻¹ | IC50 ([1]; Mus musculus, L1210, 48 h): 17.4 µM | T/C [8]: Toxic | T/C [9]: inactive

Cc1cnc(NCCCN2CCOCC2)c2c3cnccc3n(C)c12
K aff [5]: 30000 M⁻¹ | IC50 ([1]; Mus musculus, L1210, 48 h): 5.3 µM | T/C [10]: inactive

Cc1c[nH]c(NCCCN(C)C)c2c3cnccc3nc1-2
K aff [5]: 20000 M⁻¹ | IC50 ([1]; Mus musculus, L1210, 48 h): 0.16 µM | T/C [11]: 156 | T/C [12]: 186 | T/C [13]: 184 | T/C [14]: 181 | T/C [15]: 127.5% | T/C [16]: 177% | T/C [17]: 140% | T/C [18]: 169.5% | T/C [19]: 100% | T/C [20]: 89% | T/C [21]: 152% | Survivors [22]: 1 | Survivors [23]: 0 | Survivors [24]: 3 | Survivors [25]: 0 | Survivors [26]: 0 | Survivors [27]: 0 | Survivors [28]: 0 | Survivors [29]: 0 | Weight changes [30]: -2.4 g | Weight changes [31]: 0.3 g | Weight changes [32]: -1.1 g | Median survival day [33]: 11.75 | Median survival day [34]: 16.25 | Median survival day [35]: 12.9 | Median survival day [36]: 15.6 | Median survival day [37]: 9.25 | Median survival day [38]: 8.2 | Weight changes [39]: 0.3 g | Weight changes [40]: 0.5 g | Weight changes [41]: 0.3 g | Weight changes [42]: -1.7 g | Median survival day [43]: 14

Reference: ChEMBL document CHEMBL1123837, “1-Amino-substituted 4-methyl-5H-pyrido[3',4':4,5]pyrrolo[3,2-c]pyridines: a new class of antineoplastic agents” (J Med Chem, 1987)
